The record followed here is ChEMBL document CHEMBL3407391, “Ether analogues of DPA-714 with subnanomolar affinity for the translocator protein (TSPO)” (Eur J Med Chem, 2015).

For assay [1], the target named is Translocator protein (Homo sapiens, UniProt P30536). The assay can be described thus: Inhibition of human TSPO.
Assay [2] concerns the target T1, Translocator protein (Rattus norvegicus, UniProt P16257). The assay can be described thus: Inhibition of rat TSPO.
In another assay the test system is C6. Description: Induction of pregnenolone production in rat C6 cells at 40 uM after 2 hrs by ELISA based steroidogenesis assay relative to control. Type of assay: functional. The procedure, abridged:
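C6 glioma cells grown in DMEM with 10% FBS at 37 °C, 5% CO2, then seeded at 1×10^4 cells/well and washed three times with simple salts medium (HEPES/NaOH pH 7.4, 0.1% BSA). Cells were exposed to compound at 40 μM in salts medium with trilostane (25 μM) and SU 10603 (10 μM) for 2 h at 37 °C, DMSO ≤0.5%. Secreted pregnenolone was measured by ELISA; 6–9 replicates.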
On the technique in general: In an ELISA, binding on a coated surface is turned into a signal by an enzyme label.

The target of assay [3] is T1, Translocator protein. Details: species or system Wistar, Kidney.

T1 sequence (P16257 whole entry, looked up): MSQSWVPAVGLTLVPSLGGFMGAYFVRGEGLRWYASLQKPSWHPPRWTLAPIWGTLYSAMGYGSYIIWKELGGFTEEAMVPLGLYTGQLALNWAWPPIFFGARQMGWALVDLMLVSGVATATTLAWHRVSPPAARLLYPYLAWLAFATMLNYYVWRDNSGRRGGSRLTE
Sequence of Translocator protein (Homo sapiens, UniProt P30536) (P30536 whole entry): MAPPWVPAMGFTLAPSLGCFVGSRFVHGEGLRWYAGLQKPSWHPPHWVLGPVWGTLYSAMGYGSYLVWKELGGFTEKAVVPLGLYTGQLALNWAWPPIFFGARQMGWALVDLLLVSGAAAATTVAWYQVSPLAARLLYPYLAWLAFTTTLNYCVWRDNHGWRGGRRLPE

For orientation: Ki means a measure of affinity in units of concentration, obtained from inhibition or displacement. Read a low Ki as a stronger hold on the target. With `COc1ccccc1CN(C(C)=O)c1cnccc1Oc1ccccc1`, the inhibition constant Ki at Translocator protein [1] came out at 2.5 nM; at Translocator protein [2], 0.7 nM.

In turn, `CCN(CC)C(=O)Cc1c(-c2ccc(OC(C)C)cc2)nn2c(C)cc(C)nc12` came in with an Activity in the assay with C6 of 165%.

Compound `CCN(CC)C(=O)Cc1c(-c2ccc(OCC(C)C)cc2)nn2c(C)cc(C)nc12` yielded an Activity with C6 of 206.5%.

As for `CCN(CC)C(=O)Cc1c(-c2ccc(OC3CCC3)cc2)nn2c(C)cc(C)nc12`, on Translocator protein [3], affinity was put at a Ki of 0.86 nM. The same compound came in with an Activity in the assay on C6 of 184.3%.

On Translocator protein [3], `CCN(CC)C(=O)Cc1c(-c2ccc(OC3CCCC3)cc2)nn2c(C)cc(C)nc12` displayed a Ki of 1.5 nM. The Activity with C6 was determined as 273.4%.

The compound `CCN(CC)C(=O)Cc1c(-c2ccc(OCC3CC3)cc2)nn2c(C)cc(C)nc12` had an Activity in the assay on C6 of 226.3%.

Compound `CCN(CC)C(=O)Cc1c(-c2ccc(OCC3CCC3)cc2)nn2c(C)cc(C)nc12` registered an Activity in the assay on C6 of 298.4%.

As to `CCN(CC)C(=O)Cc1c(-c2ccc(OCC3CCCC3)cc2)nn2c(C)cc(C)nc12`, in the assay with C6, the Activity worked out at 173.9%.

Consider `CCN(CC)C(=O)Cc1c(-c2ccc(OCC3CCCCC3)cc2)nn2c(C)cc(C)nc12`, for which the Activity in the assay on C6 is reported as 134.2%.

As to `CCN(CC)C(=O)Cc1c(-c2ccc(OCc3ccccc3)cc2)nn2c(C)cc(C)nc12`, in the assay with C6, the Activity was found to be 262.4%.

In turn, `CCN(CC)C(=O)Cc1c(-c2ccc(OCc3ccccc3F)cc2)nn2c(C)cc(C)nc12` yielded an Activity in the assay on C6 of 161.5%.

On Translocator protein [3], `CCN(CC)C(=O)Cc1c(-c2ccc(OCc3cccc(F)c3)cc2)nn2c(C)cc(C)nc12` yielded a Ki of 0.47 nM. Further, the Activity in the assay on C6 turned out to be 281.2%.

Turning to `CCN(CC)C(=O)Cc1c(-c2ccc(OCc3ccc(F)cc3)cc2)nn2c(C)cc(C)nc12`, in the assay with C6, the Activity is reported as 311.7%.

`CCN(CC)C(=O)Cc1c(-c2ccc(OCc3ccccc3C(F)(F)F)cc2)nn2c(C)cc(C)nc12`: the Ki at Translocator protein [3] was 1.4 nM. The compound also returned an Activity in the assay on C6 of 331.7%.

As to `CCN(CC)C(=O)Cc1c(-c2ccc(OCc3cccc(C(F)(F)F)c3)cc2)nn2c(C)cc(C)nc12`, on Translocator protein [3], affinity was put at a Ki of 0.67 nM. The compound also gave an Activity with C6 of 230%.

`CCN(CC)C(=O)Cc1c(-c2ccc(OCc3ccc(C(F)(F)F)cc3)cc2)nn2c(C)cc(C)nc12` gave a Ki on Translocator protein [3] of 1.6 nM. For the same compound, in the assay with C6, the Activity is given as 189.9%.

`CCN(CC)C(=O)Cc1c(-c2ccc(OCCc3ccccc3)cc2)nn2c(C)cc(C)nc12` yielded an Activity in the assay on C6 of 254%.

In turn, `COc1ccc(OC)c(CN(C(C)=O)c2cc(F)ccc2Oc2ccccc2)c1` yielded a Ki at Translocator protein [1] of 0.2 nM.

Regarding `CCC(C)N(C)C(=O)c1cc2ccccc2c(-c2ccccc2Cl)n1` (stereo unspecified) [PK-11195], the Activity in the assay with C6 was found to be 166.5%.
